Assay outcomes: PubChem BioAssay, The Scripps Research Institute Molecular Screening Center
A selection: hits, their analogues and other compounds. The true share with any hit is near 1.9%.
Rin1-Abl PPI inh – inhibitors of Rin1-Abl protein binding, primary screen, biochemical, TR-FRET; 360,000 tested, 0.4% active; Tyrosine-protein kinase ABL1 (Homo sapiens) + Ras and Rab interactor 1 (Homo sapiens), …; inhibition, % at 7.35 µM; in the data active means inhibition above about 5%, passing the limit was not always enough
MBD2 DNA inh – inhibitors of MBD2 binding to methylated DNA, primary screen, biochemical, TR-FRET, DNA-binding domain, human | inhibition, % at 4.4 µM | 370,000 tested, 0.31% active | Methyl-CpG-binding domain protein 2 (Homo sapiens), Q9UBB5 | MBD2 binding to methylated oligonucleotide; in the data active means inhibition above about 13%
Target sequence (Q9UBB5 whole entry, looked up, the tested form may be a part): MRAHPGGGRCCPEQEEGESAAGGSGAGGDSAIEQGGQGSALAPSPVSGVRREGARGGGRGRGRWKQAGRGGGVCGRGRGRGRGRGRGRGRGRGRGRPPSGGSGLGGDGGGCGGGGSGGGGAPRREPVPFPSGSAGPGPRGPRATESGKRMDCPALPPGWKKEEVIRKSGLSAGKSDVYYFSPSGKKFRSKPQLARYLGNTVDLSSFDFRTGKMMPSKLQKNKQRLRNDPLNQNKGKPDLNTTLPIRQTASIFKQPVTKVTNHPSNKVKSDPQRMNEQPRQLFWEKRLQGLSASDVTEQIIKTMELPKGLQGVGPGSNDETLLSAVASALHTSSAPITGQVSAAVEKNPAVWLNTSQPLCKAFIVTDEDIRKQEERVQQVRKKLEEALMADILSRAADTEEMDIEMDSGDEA
TDP2 inh – human TDP2 enzyme inhibitors, primary screen, biochemical, epi absorbance, recombinant enzyme; T5PNP hydrolysis, p-nitrophenol absorbance 415 nm; inhibition, % at 12.8 µM; 370,000 tested, 0.34% active; AID 720702, 2013;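 active means inhibition above the mean of all tested compounds plus 3 SD, set per campaign, cut at about 25% in these data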;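 further: 0% = DMSO with enzyme and 100% = buffer with substrate but no TDP2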
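Test system: Human TDP2 enzyme | Reagent: 5 mM T5PNP | Compound dosing: 12.8 µM single point, 1% DMSO | Incubation: Enzyme reaction with compound for 2 h at 37 °C | Technique: p-Nitrophenol epi absorbance | Read-out: % inhibition relative to enzyme-containing and enzyme-free wells | Benchmarks: High control without enzyme, low control DMSO plus TDP2 | Replicates: Singlicate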
UHRF1 binding – UHRF1 methylated DNA binding inhibitors, primary screen, counter-screen for MBD2 inhibitor project, biochemical, TR-FRET, human UHRF1, single concentration; E3 ubiquitin-protein ligase UHRF1 (Homo sapiens), Q96T88; UHRF1 binding to methylated oligo; 370,000 tested, 0.75% active; inhibition, % at 4.4 µM; in the data active means inhibition above about 21%;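 further: UHRF1 SRA domain binding a hemimethylated CpG hairpin DNA probe; 0% = median of test compound wells and 100% = reference inhibitor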
LEDGF integ inh – blockers of LEDGF/p75-dependent integrase strand transfer – biochemical, TR-FRET, high throughput, primary screen | HIV-1 integrase (with human LEDGF/p75) | TR-FRET IN-LEDGF/p75 DNA integration, Eu/Cy5 | inhibition, % at 3.7 µM | 370,000 tested, 0.64% active;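 active means inhibition above the screen-wide mean plus 3 SD, cut at about 13% in these data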;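 further: signal is the Cy5 over europium emission ratio at 671 and 618 nm; 0% = plate median of compound wells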
TDP2 inh conf – human TDP2 enzyme inhibitors, retest, confirmation, biochemical, epi absorbance, recombinant enzyme | shares compounds with TDP2 inh | absorbance read-out | inhibition, % at 12.8 µM | 1,100 tested, 22% active; in the data active means inhibition above about 25%;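 further: 0% = vehicle with enzyme and 100% = no enzyme buffer only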
IN multimer up – HIV-1 IN multimer formation enhancers, counter-screen for LEDGF/p75 integration inhibitor project, biochemical, TR-FRET; shares compounds with LEDGF integ inh; TR-FRET HIV-1 integrase multimerization; activation, % at 7.7 µM; 2,000 tested, 17% active; in the data active means activation above about 8.9%
TR-FRET interf – TR-FRET optical interference artefacts, confirmation, artefact control for LEDGF/p75-dependent integration inhibitor project, biochemical, HIV-1 IN multimerization. shares compounds with LEDGF integ inh. TR-FRET optical interference counterscreen. inhibition, % at 7.7 µM. 2,000 tested, under 10 active. AID 1053135, 2014;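 active means inhibition above the mean over all tested compounds plus 3 SD, which no compound reached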;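 further: 0% = integrase with antibodies and DMSO and 100% = antibodies without integrase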
IN-LEDGF confirm – inhibitors of HIV-1 IN-LEDGF/p75 DNA integration, confirmation, biochemical, TR-FRET. shares compounds with LEDGF integ inh. TR-FRET LEDGF/p75-dependent HIV-1 integration. inhibition, % at 3.7 µM. 2,000 tested, 36% active; in the data active means inhibition above about 14%
Active calls of the source: *; / = not tested or not shown.

SMILES | Rin1-Abl PPI inh | MBD2 DNA inh | TDP2 inh | UHRF1 binding | LEDGF integ inh | IN multimer up | TR-FRET interf | IN-LEDGF confirm | others
CCC(COC)Oc1cc(NCc2ccccc2)c2ncn(C(C)C)c2c1 (configuration not stated) | 0 | -13 | 61* | 4 | 27* | 0 | -1 | 30* | TDP2 inh conf=35*
Nc1ccc(N(CCO)CCO)cc1 | 5 | -9 | 46* | 7 | 24* | 12* | -62 | 28* | TDP2 inh conf=24
C=CCN1C(=O)[C@@H](CC(=O)NCCC(C)C)[C@]2(C(=O)OC)CCCCC=C12 | / | -1 | -6 | 4 | 6 | / | / | /
O=C(O)c1ccc(/C=N/Nc2ccc(Cl)nn2)cc1 | -2 | 3 | -4 | 1 | 21* | 1 | -5 | 1
CC(C)CN1C(=O)[C@@]2(CC(=O)N(C)C2c2ccccc2)c2cc(-n3cc(-c4ccccc4)nn3)ccc21 (some centres not stated) | / | 2 | -4 | 0 | -2 | / | / | /
CCOC(=O)C1=NS(=O)(=O)NC(C)=C1 | -1 | -6 | -1 | 0 | 16* | 0 | -1 | -1
COCCN1CCn2c(nc3cc(NC(=O)Cn4nc(C)c5ccccc5c4=O)ccc32)C1 | 0 | 9 | 2 | 5 | -1 | / | / | /
O=C1c2cccc(Cl)c2C(=O)c2c1cccc2N1CCCC1 | -4 | -3 | 26* | 14 | 32* | 1 | -6 | -9 | TDP2 inh conf=5
CC(C)NC(=O)N[C@@H]1C[C@@H]2O[C@@H](CO)CC[C@@H]2O[C@@H]1CCc1ccc(-c2ccccc2F)cc1 | / | 3 | -4 | 5 | 0 | / | / | /
O=c1[nH]c(Nc2ccc(F)cc2)cc2ccccc12 | 1 | 2 | 77* | 5 | 53* | 1 | -4 | 67* | TDP2 inh conf=65*
O=C(NC1CCCC1)C(c1ccc(N2CCOCC2)cc1)N(Cc1ccco1)C(=O)c1ccco1 (configuration not stated) | -1 | -4 | -9 | 0 | -2 | / | / | /
O=C1NC(=Nc2ccc(O)cc2)S/C1=C\C=C\c1ccco1 | 0 | -5 | 18 | 5 | 39* | 18* | -93 | 53*
C=CCN(CC=C)C(=S)NC(=O)c1ccc(C)c(Br)c1 | 1 | -1 | 16 | 0 | 25* | 0 | 1 | 33*
CCOC(=O)c1c(N)n(CCOC(=O)c2cccs2)c2nc3ccccc3nc12 | 1 | 6 | 75* | 12 | 33* | 1 | -3 | -3 | TDP2 inh conf=-6
O=c1oc(/C=C/c2ccco2)nc2sc3c(c12)CCC3 | 0 | 12 | 0 | 40* | 25* | 1 | -4 | 2
CC(C)c1c(C(=O)N/N=C/c2cccc(OCc3ccc(F)cc3)c2)nnn1-c1nonc1N | 5 | -5 | -9 | -1 | -2 | / | / | /
Cc1cc(C)cc(OCC(=O)NNC(=O)C2CCCO2)c1 (configuration not stated) | 1 | -3 | -3 | -1 | 6 | / | / | /
O=C(NC1=C(NC2CCS(=O)(=O)C2)C(=O)c2ccccc2C1=O)c1ccccc1 (configuration not stated) | -7 | -6 | 28* | 10 | 25* | 1 | -4 | 41* | TDP2 inh conf=37*
CC1(C)CC(=O)C(C=Nc2ccc(N)cc2)=C(O)C1 | 1 | -10 | 54* | 8 | 36* | 5 | -18 | -3 | TDP2 inh conf=-10
O=C(NC1CC[C@@]23CCCN2C(=O)CCC[C@H]3C1)c1ccccc1 (some centres not stated) | / | -3 | 0 | 0 | 0 | / | / | /
CC(=O)NC(CC(=O)Nc1ccc(S(=O)(=O)N2CCCCC2)cc1)c1ccccc1 (configuration not stated) | -5 | -4 | 4 | -1 | -1 | / | / | /
COc1ccccc1C=NN=C(NN=Cc1ccccc1OC)NN=Cc1ccccc1OC | 4 | -2 | 59* | 4 | 32* | 4 | -13 | -7 | TDP2 inh conf=-5
O=C1CC(c2ccccc2)=NN1c1ccccc1 | 4 | 6 | 65* | 16 | 21* | 1 | -4 | 2 | TDP2 inh conf=12
O=C1CC(Nc2ccc(N3CCOCC3)cc2)C(=O)N1c1ccccc1F (configuration not stated) | 3 | -7 | 10 | -4 | 15* | 1 | -7 | 0
O=C(NCc1ccco1)c1cc2ccc(O)cc2oc1=O | -1 | -2 | -6 | 8 | 30* | 20* | -99 | 19*
SMILES | Rin1-Abl PPI inh | MBD2 DNA inh | TDP2 inh | UHRF1 binding | LEDGF integ inh | IN multimer up | TR-FRET interf | IN-LEDGF confirm | others
CCCCn1c(N)c(N(CCOC)C(=O)c2ccc(N3CCCC3)c([N+](=O)[O-])c2)c(=O)[nH]c1=O | -4 | -7 | -4 | -7 | 27* | 0 | -2 | 2
Oc1c(Br)cc(Cl)cc1C=Nc1ccc(N2CCOCC2)cc1 | 0 | -4 | 19 | 2 | 19* | 2 | -8 | 25*
CC1C/C(=C/c2cccs2)C(=O)/C(=C/c2cccs2)C1 (configuration not stated) | 3 | 2 | -17 | 28* | 29* | 0 | 2 | 5
CC(C)Oc1cccc(-c2n[nH]c(=S)n2N=Cc2ccc(O)cc2O)c1 | / | 0 | 9 | -1 | 0 | / | / | /
CN=c1scc(-c2ccccc2F)n1/N=C/c1ccc[nH]1 | 6 | 0 | -11 | 12 | -15 | / | / | /
CC(Nc1cccc2ccccc12)C(=O)N/N=C/c1ccc([N+](=O)[O-])cc1 (configuration not stated) | -5 | -3 | 31* | -2 | 16* | 0 | -1 | -4 | TDP2 inh conf=0
COC(=O)[C@]12C[C@H](CC(=O)NCCc3ccccc3OC)C(=O)N(Cc3ccccc3)C1=C[C@H](COCc1ccccc1)O[C@@H]2C | / | -6 | -6 | -1 | 0 | / | / | /
O=[N+]([O-])c1ccccc1/C=C/C=Nn1c(-c2ccc(F)cc2)n[nH]c1=S | / | 2 | -7 | -1 | 7 | / | / | /
CC(=O)c1c[nH]c(C(=O)NCC2CCCO2)c1 (configuration not stated) | -1 | -2 | 1 | 0 | 0 | / | / | /
COc1ccc(CN2C3=NC(c4ccccc4)CC(=O)N3/C(=C\c3ccccc3)C2c2ccccc2)c(OC)c1 (configuration not stated) | / | 1 | 8 | 0 | -6 | / | / | /
COc1ccc(OC)c(S(=O)(=O)Nc2ccc(O)c3ccccc23)c1 | 0 | -2 | 41* | -2 | 23* | 0 | 2 | -1 | TDP2 inh conf=8
